Assay outcomes as filed in PubChem BioAssay.
TRPC6 activator: activates the mouse TRPC6 cation channel; Q61143; HEK293-TRPC6 membrane potential dye fluorescence; active compounds read high; B-score at 10 µM; 310,000 tested, 0.13% active; AID 2550;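 active = B-score of the integrated fluorescence ratio above library mean plus 3 SD, and starting fluorescence ratio within library mean plus 5 SD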;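 note: higher score means more depolarization so channel activation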
TRPC4 block: inhibitors of mouse TRPC4 channel; 300,000 tested, 0.39% active; Q9QUQ5; B-score at 10 µM; HEK293 TRPC4beta/mu-opioid, DAMGO-evoked Fluo4 calcium flux; active compounds read low; AID 2247;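 active = B-score over 3 SD under the library average, no early fluorescence shift, positive overall ratio signal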
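Material: HEK293 cells with stable TRPC4beta plus mu-opioid receptor expression; probe or stimulus: DAMGO in two steps, submaximal then maximal; technique: Fluo4 calcium fluorescence by kinetic imaging, 5 s 1 Hz baseline; measure: integrated fluorescence ratio relative to baseline, converted to per-well B score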
TRPC4 act: activators of mouse TRPC4 channel. HEK293 TRPC4beta/mu-opioid, Fluo4 calcium fluorescence; active compounds read high. 310,000 tested, 0.49% active. B-score at 10 µM;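 active = B-score above 5 SD of library B-scores, and initial fluorescence ratio not above library mean plus 5 SD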;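 note: positive B-score marks a calcium rise read as TRPC4 activation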
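system = HEK293 cells stably co-expressing mouse TRPC4beta and mu-opioid receptor | schedule = Fluo4 dye loading 45 min at room temperature, 110 s recording | measure = B-scored integrated calcium fluorescence ratio | signal = Fluo4 calcium-sensitive dye fluorescence, kinetic, 1 Hz baseline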
TRPC4 potent: allosterically enhances the mouse TRPC4 cation channel; Q9QUQ5; HEK293 TRPC4beta/mu-opioid, DAMGO EC20, Fluo-4 Ca2+ flux; active compounds read high; B-score at 10 µM; 310,000 tested, 0.42% active; AID 2227;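 active = B-score of calcium response area above 5 SD of library B-scores, with initial fluorescence ratio within 5 SD of library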
TRPC6 inh: blocks the mouse TRPC6 cation channel; AID 2553; 310,000 tested, 1.1% active; Q61143; HEK293-TRPC6, membrane potential dye, ACh-evoked depolarization; active compounds read low; B-score at 10 µM;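 active = B-score under library mean minus 3 SD, initial fluorescence not abnormally high, positive integrated signal ratio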;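 note: B-score derived from integrated fluorescence ratio over the kinetic read; more negative B-score means stronger inhibition of depolarization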
HEK293 TRPC6 ctr: parental HEK293 nonspecific activity of TRPC6 modulators. shares compounds with TRPC6 inh. membrane potential dye fluorescence. membrane potential signal change, % at 10 µM. 2,400 tested, 51% active. AID 488924;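 active = membrane potential signal moves up or down beyond 5 SD from buffer-only wells, on both duplicate plates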
HEK293 MPD ctr 2: second check of TRPC6 modulator effects in parental HEK293 cells; AID 488926; shares compounds with TRPC6 inh; membrane potential dye fluorescence; after compound, maximal acetylcholine stimulation; 2,400 tested, 14% active; inhibition, % at 10 µM;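 active = membrane potential signal drops by more than 5 SD from the mean control signal, in both duplicate plates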
TRPC4/MOR mod: mouse TRPC4 off-target activity of TRPC6 modulators; shares compounds with TRPC6 inh; HEK293 TRPC4/mu-opioid, membrane potential fluorescence; percent change from control (negative = decrease, positive = increase), % at 10 µM; 2,400 tested, 69% active; AID 488927;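 active = membrane potential signal moved up or down beyond 5 SD of buffer control wells, in both duplicate plates, actives on both sides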
TRPC4 ctr inh 2: second check of whether TRPC6 modulators also affect mouse TRPC4; shares compounds with TRPC6 inh; HEK293 TRPC4/mu-opioid, membrane potential dye fluorescence; stimulated with maximal-effect DAMGO; inhibition, % at 10 µM; 2,400 tested, 55% active; AID 488928;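 active = drop in membrane potential signal beyond 5 SD of the control wells in both duplicate plates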;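 note: TRPC4 counter screen for TRPC6 hits run under conditions tuned for TRPC6 not TRPC4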
TRPC6 block conf: mouse TRPC6 inhibitor confirmation. 3,300 tested, 43% active. shares compounds with TRPC6 inh. HEK293-TRPC6, membrane potential dye, ACh-evoked depolarization. inhibition, % at 10 µM;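 active = fluorescence ratio falls more than 5 SD below the full-stimulation control mean, in both duplicate runs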;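 note: integrated fluorescence ratio of peak minus minimum over baseline after agonist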
TRPC6 act conf: confirmation of mouse TRPC6 activators. shares compounds with TRPC6 inh. HEK293-TRPC6 membrane potential dye fluorescence, FDSS. activation, % at 10 µM. 2,800 tested, 11% active;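 active = ratio signal rise beyond 5 SD above unstimulated control wells' mean, seen in both duplicate runs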
A number is an active result. Only some compounds are listed: those with a hit (about 2.3% of all), similar ones and a draw of the others.

Results for Cc1ccc(C)c(-c2csc(N)c2C(=O)OC(C)C)c1 ?
TRPC6 activator: inactive; TRPC4 block: inactive; TRPC4 act: inactive; TRPC4 potent: inactive; TRPC6 inh: inactive

How did CC1CCCN(C(=O)C2COc3ccccc3O2)C1 (centres undefined) do in these assays?
TRPC6 activator: inactive; TRPC4 block: inactive; TRPC4 act: inactive; TRPC4 potent: inactive; TRPC6 inh: -5.01; HEK293 TRPC6 ctr: inactive; HEK293 MPD ctr 2: inactive; TRPC4/MOR mod: 8.5%; TRPC4 ctr inh 2: inactive; TRPC6 block conf: 49.0%

How did CCOc1cc(N(CC)CC)ccc1/C=C(/C#N)c1nc2ccccc2[nH]1 do in these assays?
TRPC6 activator: 16; TRPC4 block: inactive; TRPC4 act: 126; TRPC4 potent: inactive; TRPC6 inh: inactive; HEK293 TRPC6 ctr: 295%; HEK293 MPD ctr 2: inactive; TRPC4/MOR mod: 46%; TRPC4 ctr inh 2: inactive; TRPC6 block conf: inactive; TRPC6 act conf: 48%

What do the screens show for `CNC(=S)N(Cc1ccccc1)Cc1cccnc1`?
TRPC6 activator: inactive; TRPC4 block: inactive; TRPC4 act: inactive; TRPC4 potent: inactive; TRPC6 inh: inactive

Results for C/C=C/C=C/C(=O)N1CC[C@]23c4ccccc4N[C@H]4N(C)c5cccc6c5[C@]42CCN([C@H]6C2OC2(C)C)[C@H]13 (some centres undefined) ?
TRPC6 activator: inactive; TRPC4 block: inactive; TRPC4 act: inactive; TRPC4 potent: inactive; TRPC6 inh: -6.5; HEK293 TRPC6 ctr: inactive; HEK293 MPD ctr 2: inactive; TRPC4/MOR mod: inactive; TRPC4 ctr inh 2: 30%; TRPC6 block conf: 66%

How did COc1ccc(C(=O)CN2C(=O)NC3(CCCCCC3)C2=O)cc1 do in these assays?
TRPC6 activator: inactive; TRPC4 block: inactive; TRPC4 act: inactive; TRPC4 potent: inactive; TRPC6 inh: inactive

What do the screens show for `COCCNC(=O)c1ccccc1NS(=O)(=O)c1ccc(Br)s1`?
TRPC6 activator: inactive; TRPC4 block: inactive; TRPC4 act: inactive; TRPC4 potent: inactive; TRPC6 inh: inactive

Results for COC(=O)c1cc(Br)c(=O)n(-c2cccc(F)c2)c1 ?
TRPC6 activator: inactive; TRPC4 block: inactive; TRPC4 act: inactive; TRPC4 potent: inactive; TRPC6 inh: inactive

Results for COC(=O)c1ccccc1NC(=O)CN1CCN(Cc2ccccc2)CC1 ?
TRPC6 activator: 15; TRPC4 block: inactive; TRPC4 act: inactive; TRPC4 potent: inactive; TRPC6 inh: inactive; HEK293 TRPC6 ctr: 384%; HEK293 MPD ctr 2: inactive; TRPC4/MOR mod: 60%; TRPC4 ctr inh 2: 40%; TRPC6 block conf: inactive; TRPC6 act conf: 142%

Results for O=C(NC(C(=O)N/N=C/c1ccncc1)c1n[nH]c(=O)c2ccccc12)c1ccccc1 (centres undefined) ?
TRPC6 activator: inactive; TRPC4 block: inactive; TRPC4 act: inactive; TRPC4 potent: inactive; TRPC6 inh: inactive

How did COC(=O)CN1C(=O)S/C(=C/c2ccc(N3CCCCC3)o2)C1=O do in these assays?
TRPC6 activator: 13; TRPC4 block: inactive; TRPC4 act: inactive; TRPC4 potent: inactive; TRPC6 inh: inactive; HEK293 TRPC6 ctr: 162%; HEK293 MPD ctr 2: inactive; TRPC4/MOR mod: 90%; TRPC4 ctr inh 2: inactive; TRPC6 block conf: inactive; TRPC6 act conf: 35%
